Reference: ChEMBL document CHEMBL1131588, “A novel class of orally active non-peptide bradykinin B2 receptor antagonists. 2. Overcoming the species difference between guinea pig and man” (J Med Chem, 1998)

Experiments:
B2 bradykinin receptor [1] = target: T1, B2 bradykinin receptor (Cavia porcellus, UniProt O70526); assay: Concentration required to inhibit specific binding of [3H]BK at 0.06 nM to Bradykinin receptor B2 in guinea pig ileum membrane preparations by 50%.; assay type: cell membranes
T1 sequence (O70526 whole entry): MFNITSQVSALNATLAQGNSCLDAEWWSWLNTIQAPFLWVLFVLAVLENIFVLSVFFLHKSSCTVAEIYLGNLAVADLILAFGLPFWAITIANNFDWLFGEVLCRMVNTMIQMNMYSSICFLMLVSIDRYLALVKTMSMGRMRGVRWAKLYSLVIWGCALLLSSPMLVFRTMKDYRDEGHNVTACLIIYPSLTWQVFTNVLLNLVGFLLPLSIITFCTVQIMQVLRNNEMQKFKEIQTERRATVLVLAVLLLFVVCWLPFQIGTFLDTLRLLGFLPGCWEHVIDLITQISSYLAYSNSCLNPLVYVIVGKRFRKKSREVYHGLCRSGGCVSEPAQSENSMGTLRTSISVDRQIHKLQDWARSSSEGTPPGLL
Summary of the method: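 Guinea pig ileal membranes (100000g pellet, pH 6.8 TES buffer with phenanthroline, bacitracin, DTT, captopril, 0.1% BSA), 0.2 mg protein/mL, incubated with 0.06 nM [3H]BK and compounds 60 min at room temperature; final DMSO below 3%. Filtration on glass fiber filters, scintillation counting; nonspecific binding with 1 µM BK. Three experiments in duplicate.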

B2 bradykinin receptor [2] = target: T2, B2 bradykinin receptor (Homo sapiens, UniProt P30411); assay: Concentration required to inhibit specific binding of [3H]BK at 1.2 nM to A-431 cells (human epidermoid carcinoma) which express Bradykinin receptor B2 by 50%.; assay type: cell-based
T2 sequence (P30411 whole entry): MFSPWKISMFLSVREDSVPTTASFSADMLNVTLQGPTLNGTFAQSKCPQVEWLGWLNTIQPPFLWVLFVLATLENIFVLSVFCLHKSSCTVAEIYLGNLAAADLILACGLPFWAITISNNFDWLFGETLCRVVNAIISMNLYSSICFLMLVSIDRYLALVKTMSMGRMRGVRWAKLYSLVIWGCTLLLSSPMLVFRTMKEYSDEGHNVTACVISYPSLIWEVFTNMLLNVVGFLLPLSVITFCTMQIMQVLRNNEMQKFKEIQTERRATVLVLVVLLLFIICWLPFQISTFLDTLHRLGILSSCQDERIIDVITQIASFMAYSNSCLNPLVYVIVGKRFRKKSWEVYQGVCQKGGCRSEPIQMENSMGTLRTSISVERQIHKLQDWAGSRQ

Cavia porcellus [3] = assay: Compound tested in vivo for inhibition of Bradykinin induced Bronchoconstriction in anaesthetized guinea pig; % Inhibition at 3.2 mg/Kg p,o.; assay type: functional
Summary of the method: (§1)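 Male Hartley guinea pigs (470-750 g), fasted overnight, anesthetized with pentobarbital 30 mg/kg ip, cannulated (trachea, jugular vein, esophagus), ventilated 10 mL/kg at 60 breaths/min; alcuronium 0.5 mg/kg iv, propranolol 10 mg/kg sc. BK 5 µg/kg iv; peak rise in insufflation pressure (modified Konzett-Rössler).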

Cavia porcellus [4] = assay: Compound tested in vivo for inhibition of Bradykinin induced Bronchoconstriction in anaesthetized guinea pig.(P<0.01); % Inhibition at 1 mg/Kg p,o.; assay type: functional; summary of the method: as §1
Cavia porcellus [5] = assay: Compound tested in vivo for inhibition of Bradykinin induced Bronchoconstriction in anaesthetized guinea pig.(P<0.01); % Inhibition at 1 mg/kg. p.o.; assay type: functional; conditions: route oral; summary of the method: as §1
Cavia porcellus [6] = assay: Compound tested in vivo for inhibition of Bradykinin induced Bronchoconstriction in anaesthetized guinea pig.(P<0.001); % Inhibition at 3.2 mg/Kg p,o.; assay type: functional; summary of the method: as §1
Cavia porcellus [7] = assay: Compound tested in vivo for inhibition of Bradykinin induced Bronchoconstriction in anaesthetized guinea pig.(P<0.01); % Inhibition at 3.2 mg/kg p.o.; assay type: functional; conditions: route oral; summary of the method: as §1
Cavia porcellus [8] = assay: Compound tested in vivo for inhibition of Bradykinin induced Bronchoconstriction in anaesthetized guinea pig.(P<0.05); % Inhibition at 1 mg/Kg p,o.; assay type: functional; summary of the method: as §1
Cavia porcellus [9] = assay: Compound tested in vivo for inhibition of Bradykinin induced Bronchoconstriction in anaesthetized guinea pig.(P<0.01); % Inhibition at 3.2 mg/Kg p,o.; assay type: functional; summary of the method: as §1
Cavia porcellus [10] = assay: Compound tested in vivo for inhibition of Bradykinin induced Bronchoconstriction in anaesthetized guinea pig.(P<0.001); % Inhibition at 1 mg/Kg p,o.; assay type: functional; summary of the method: as §1

| Compound | IC50 (B2 bradykinin receptor [1]) | IC50 (B2 bradykinin receptor [2]) | Inhibition (Cavia porcellus [4]) | also measured |
| --- | --- | --- | --- | --- |
| Cc1nc2c(OCc3c(Cl)ccc(N(C)C(=O)CNC(=O)CCCc4ccccc4)c3Cl)cccn2c1Br | 8.9 nM | 480 nM |  |  |
| Cc1nc2c(OCc3c(Cl)ccc(N(C)C(=O)CNC(=O)CCc4ccccc4)c3Cl)cccn2c1Br | 1.4 nM | 350 nM |  |  |
| Cc1nc2c(OCc3c(Cl)ccc(N(C)C(=O)CNC(=O)NCc4ccccc4)c3Cl)cccn2c1Br.Cl | 11 nM | 570 nM |  | Inhibition (Cavia porcellus [3]): 24.1% |
| Cc1nc2c(OCc3c(Cl)ccc(N(C)C(=O)CNC(=O)COc4ccccc4)c3Cl)cccn2c1Br | 4.2 nM | 510 nM |  |  |
| Cc1nc2c(OCc3c(Cl)ccc(N(C)C(=O)CNC(=O)/C=C/c4ccc(C(=O)N(C)C)nc4)c3Cl)cccn2c1Br.Cl.Cl | 0.44 nM | 3.7 nM | 92.4% |  |
| CCCC(=O)NCC(=O)N(C)c1ccc(Cl)c(COc2cccn3c(Br)c(C)nc23)c1Cl |  | 610 nM |  | inhibition in vivo at 1 mg/kg (Cavia porcellus [5]): 52.7% |
| CC(=O)NCC(=O)N(C)c1ccc(Cl)c(COc2cccn3c(Br)c(C)nc23)c1Cl.Cl |  | 4100 nM |  | Inhibition (Cavia porcellus [6]): 94.2%; inhibition in vivo at 1 mg/kg (Cavia porcellus [5]): 62.3% |
| Cc1nc2c(OCc3c(Cl)ccc(N(C)C(=O)CNC(=O)Nc4cccc(C(=O)O)c4)c3Cl)cccn2c1Br | 63 nM | 5200 nM |  |  |
| CCOC(=O)c1cccc(NC(=O)NCC(=O)N(C)c2ccc(Cl)c(COc3cccn4c(Br)c(C)nc34)c2Cl)c1 | 2.2 nM | 150 nM |  |  |
| CC(=O)c1cccc(NC(=O)NCC(=O)N(C)c2ccc(Cl)c(COc3cccn4c(Br)c(C)nc34)c2Cl)c1.Cl | 0.79 nM | 61 nM | 24.9% |  |
| Cc1cccc(NC(=O)NCC(=O)N(C)c2ccc(Cl)c(COc3cccn4c(Br)c(C)nc34)c2Cl)c1 | 2.7 nM | 140 nM |  | inhibition in vivo at 3.2 mg/kg (Cavia porcellus [7]): 27.4% |
| Cc1nc2c(OCc3c(Cl)ccc(N(C)C(=O)CNC(=O)Nc4cccc(Cl)c4)c3Cl)cccn2c1Br.Cl | 3.8 nM | 1900 nM | 14.5% |  |
| CC(=O)Nc1ccc(/C=C/C(=O)NCC(=O)N(C)c2ccc(Cl)c(COc3cccn4c(Br)c(C)nc34)c2Cl)cn1.Cl.Cl | 0.38 nM | 2.4 nM |  | Inhibition (Cavia porcellus [8]): 76.4% |
| CNC(=O)Nc1ccc(/C=C/C(=O)NCC(=O)N(C)c2ccc(Cl)c(COc3cccn4c(Br)c(C)nc34)c2Cl)cc1.Cl | 0.89 nM | 2.6 nM | 18.8% |  |
| CCNC(=O)NCC(=O)N(C)c1ccc(Cl)c(COc2cccn3c(Br)c(C)nc23)c1Cl |  | 3000 nM |  | Inhibition (Cavia porcellus [6]): 78.1%; inhibition in vivo at 1 mg/kg (Cavia porcellus [5]): 57.2% |
| Cc1nc2c(OCc3c(Cl)ccc(N(C)C(=O)CNC(=O)Nc4cccc(N)c4)c3Cl)cccn2c1Br | 15 nM | > 1000 nM |  |  |
| CC(=O)N(C)c1ccc(/C=C/C(=O)NCC(=O)N(C)c2ccc(Cl)c(COc3cccn4c(Br)c(C)nc34)c2Cl)cc1.Cl | 1.1 nM | 16 nM | 84.3% |  |
| NC(N)=NCCC[C@@H](N)C(=O)N[C@@H](CCCN=C(N)N)C(=O)N1CCC[C@H]1C(=O)N1C[C@H](O)C[C@H]1C(=O)NCC(=O)N[C@@H](Cc1cccs1)C(=O)N[C@@H](CO)C(=O)N1Cc2ccccc2C[C@@H]1C(=O)N1[C@H](C(=O)N[C@@H](CCCN=C(N)N)C(=O)O)C[C@@H]2CCCC[C@@H]21 [ICATIBANT] | 0.09 nM |  |  |  |

| Compound | IC50 (B2 bradykinin receptor [1]) | IC50 (B2 bradykinin receptor [2]) | Inhibition (Cavia porcellus [4]) | also measured |
| --- | --- | --- | --- | --- |
| COCC(=O)Nc1cccc(NC(=O)NCC(=O)N(C)c2ccc(Cl)c(COc3cccn4c(Br)c(C)nc34)c2Cl)c1 | 2.7 nM | 75 nM |  |  |
| Cc1ccccc1NC(=O)NCC(=O)N(C)c1ccc(Cl)c(COc2cccn3c(Br)c(C)nc23)c1Cl | 83 nM | 150 nM |  |  |
| Cc1ccc(NC(=O)NCC(=O)N(C)c2ccc(Cl)c(COc3cccn4c(Br)c(C)nc34)c2Cl)cc1.Cl | 12 nM | 260 nM |  | Inhibition (Cavia porcellus [9]): 35% |
| Cc1nc2c(OCc3c(Cl)ccc(N(C)C(=O)CNC(=O)Cc4ccccc4)c3Cl)cccn2c1Br.Cl | 5.3 nM | 670 nM |  | Inhibition (Cavia porcellus [3]): 19.8% |
| Cc1nc2c(OCc3c(Cl)ccc(N(C)C(=O)CNC(=O)Nc4cccc(C(=O)N(C)C)c4)c3Cl)cccn2c1Br.Cl | 0.76 nM | 20 nM | 23.2% |  |
| Cc1nc2c(OCc3c(Cl)ccc(N(C)C(=O)CNC(=O)Nc4cccc([N+](=O)[O-])c4)c3Cl)cccn2c1Br | 4.2 nM | 180 nM |  | inhibition in vivo at 1 mg/kg (Cavia porcellus [5]): 13.6% |
| Cc1nc2c(OCc3c(Cl)ccc(N(C)C(=O)CNC(=O)/C=C/c4ccc(NS(C)(=O)=O)cc4)c3Cl)cccn2c1Br | 3.9 nM | 4.8 nM |  |  |
| CCCCCC(=O)NCC(=O)N(C)c1ccc(Cl)c(COc2cccn3c(Br)c(C)nc23)c1Cl | 5.6 nM | 240 nM |  |  |
| Cc1nc2c(OCc3c(Cl)ccc(N(C)C(=O)CNC(=O)Nc4ccccc4)c3Cl)cccn2c1Br | 1.4 nM | 150 nM |  |  |
| Cc1nc2c(OCc3c(Cl)ccc(N(C)C(=O)CNC(=O)Nc4cccc(C#N)c4)c3Cl)cccn2c1Br.Cl | 1.4 nM | 190 nM | 4.7% |  |
| Cc1nc2c(OCc3c(Cl)ccc(N(C)C(=O)CNC(=O)/C=C\c4ccccc4)c3Cl)cccn2c1Br | 0.78 nM | 120 nM |  | inhibition in vivo at 1 mg/kg (Cavia porcellus [5]): 0% |
| Cc1nc2c(OCc3c(Cl)ccc(N(C)C(=O)CNC(=O)NC(=O)c4ccccc4)c3Cl)cccn2c1Br | 340 nM | 510 nM |  |  |
| CNC(=O)c1ccc(/C=C/C(=O)NCC(=O)N(C)c2ccc(Cl)c(COc3cccn4c(Br)c(C)nc34)c2Cl)cn1.Cl.Cl | 0.36 nM | 9.1 nM | 89.4% |  |
| COc1cccc(NC(=O)NCC(=O)N(C)c2ccc(Cl)c(COc3cccn4c(Br)c(C)nc34)c2Cl)c1.Cl | 2.3 nM | 200 nM | 0% |  |
| COCCNC(=O)c1cccc(NC(=O)NCC(=O)N(C)c2ccc(Cl)c(COc3cccn4c(Br)c(C)nc34)c2Cl)c1.Cl | 0.79 nM | 20 nM | 16.1% |  |
| Cc1nc2c(OCc3c(Cl)ccc(N(C)C(=O)CNC(=O)/C=C/c4ccc(N5CCCC5=O)cc4)c3Cl)cccn2c1Br.Cl | 0.59 nM | 4.1 nM | 82% |  |
| CNC(=O)c1ccc(/C=C/C(=O)NCC(=O)N(C)c2ccc(Cl)c(COc3cccn4c(Br)c(C)nc34)c2Cl)cc1.Cl | 0.5 nM | 1.5 nM |  | Inhibition (Cavia porcellus [10]): 53.2% |
